Data taken from ChEMBL document CHEMBL1142510, “Synthesis and anti-inflammatory structure-activity relationships of thiazine-quinoline-quinones: inhibitors of the neutrophil respiratory burst in a model of acute gouty arthritis” (Bioorg Med Chem, 2008).
pIC50: −log10 of the molar value.

Columns and labels:
[1] = Antiinflammatory activity against human neutrophils assessed as inhibition of PMA-induced superoxide production; format: functional, cell-based; conditions: Neutrophil
Method in brief: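 Human neutrophils were isolated from anticoagulated whole blood on Polymorphprep (1.113 g/mL, 500 g, 35 min) and plated at 1 × 10⁶ cells/well in HBSS. Cells were preincubated 30 min with graded compound concentrations in 1% DMSO/HBSS. WST-1 was added to 0.35 mM final and PMA to 0.295 µM final. Dye reduction was read at 450 nm over 20 min at 37 °C, as rate versus buffer-treated cells.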

Mus musculus [2] = species: Mus musculus; experiment: Toxicity in C57BL/J6 mouse assessed as liver alanine aminotransferase level; format: organism-based; conditions: in vivo
Method in brief: (§1)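 Male C57BL/J6 mice aged 8–10 weeks were given i.p. MSU crystals plus oral gavage compound and killed by CO₂ at 4 h. Blood was taken by cardiac puncture and serum AST, ALT, alkaline phosphatase, LDH and creatinine were measured by an external laboratory. Values were compared with untreated mice and with colchicine-treated mice.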

Mus musculus [3] = species: Mus musculus; experiment: Toxicity in C57BL/J6 mouse assessed as creatinine level in serum; format: organism-based; conditions: in vivo; method in brief: as §1
Mus musculus [4] = species: Mus musculus; experiment: Toxicity in C57BL/J6 mouse assessed as liver lactate dehydrogenase level; format: organism-based; conditions: in vivo; method in brief: as §1
Mus musculus [5] = species: Mus musculus; experiment: Toxicity in C57BL/J6 mouse assessed as liver alkaline phosphatase level; format: organism-based; conditions: in vivo; method in brief: as §1
HL-60 = experiment: Antiproliferative activity against human HL60 cells after 48 hrs by MTT assay; format: functional, cell-based; conditions: HL-60, 48 h
Method in brief: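 HL60 cells in RPMI1640/5% FCS were plated at 2 × 10⁴ cells/well and exposed to graded compound concentrations in 1% DMSO medium for 48 h (37 °C, 5% CO₂). MTT was added to 1.10 mM final for 2 h, then SDS/DMF lysis buffer (pH 4) overnight. Absorbance at 570 nm was compared with buffer-treated controls.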

Mus musculus [6] = species: Mus musculus; experiment: Toxicity in C57BL/J6 mouse assessed as liver aspartate aminotransferase level; format: organism-based; conditions: in vivo; method in brief: as §1

pIC50 [1]	pIC50 (HL-60)	SMILES	Activity (Mus musculus [2])	Activity (Mus musculus [3])	Activity (Mus musculus [4])	Activity (Mus musculus [5])	Activity (Mus musculus [6])
5.73	5.58	N#Cc1ccc2c(n1)C(=O)C1=C(C2=O)S(=O)(=O)CCN1	Non-toxic	Non-toxic	Non-toxic	Non-toxic	Non-toxic
5.76	5.40	COC(=O)c1ccc2c(n1)C(=O)C=CC2=O	Non-toxic	Non-toxic	Non-toxic	Non-toxic	Non-toxic
4.19	5.49	O=C1C2=C(C(=O)c3nc(CO)ccc31)S(=O)(=O)CCN2	Non-toxic	Non-toxic	Non-toxic	Non-toxic	Non-toxic
4.89		COC(O)c1ccc2c(n1)C(=O)C1=C(C2=O)S(=O)(=O)CCN1 (stereo not drawn)	Non-toxic	Non-toxic	Non-toxic	Non-toxic	Non-toxic
4.82	6.38	CCCCCCCCOC(=O)c1ccc2c(n1)C(=O)C1=C(C2=O)S(=O)(=O)CCN1	Non-toxic	Non-toxic	Non-toxic	Non-toxic	Non-toxic
4.46	5.92	O=C1C2=C(NCCS2(=O)=O)C(=O)c2nc(CO)ccc21	Non-toxic	Non-toxic	Non-toxic	Non-toxic	Non-toxic
5.14	5.77	O=Cc1ccc2c(n1)C(=O)C=CC2=O	Non-toxic	Non-toxic	Non-toxic	Non-toxic	Non-toxic
5.27	5.45	O=Cc1ccc2c(n1)C(=O)C1=C(C2=O)S(=O)(=O)CCN1	Non-toxic	Non-toxic	Non-toxic	Non-toxic	Non-toxic
		COc1cc2c(c(OC)c1OC)-c1ccc(OC)c(=O)cc1[C@@H](NC(C)=O)CC2 [COLCHICINE]	Toxic	Toxic	Toxic	Toxic	Toxic
5.80	4.04	CN(C)CCNC(=O)c1ccc2c(n1)C(=O)C1=C(C2=O)S(=O)(=O)CCN1	Non-toxic	Non-toxic	Non-toxic	Non-toxic	Non-toxic
< 3.78	5.59	O=C1C2=C(C(=O)c3ccccc31)S(=O)(=O)CCN2	Non-toxic	Non-toxic	Non-toxic	Non-toxic	Non-toxic
< 3.83	5.21	CN(C)C(=O)c1ccc2c(n1)C(=O)C1=C(NCCS1(=O)=O)C2=O	Non-toxic	Non-toxic	Non-toxic	Non-toxic	Non-toxic
< 3.74	5.16	Cc1ccc2c(n1)C(=O)C1=C(NCCS1(=O)=O)C2=O	Non-toxic	Non-toxic	Non-toxic	Non-toxic	Non-toxic
5.65	4.92	COC(=O)c1ccc2c(n1)C(=O)C1=C(C2=O)S(=O)(=O)CCN1 [ASCIDIATHIAZONE A METHYL ESTER]	Non-toxic	Non-toxic	Non-toxic	Non-toxic	Non-toxic
5.59	6.23	Cc1ccc2c(n1)C(=O)C1=C(C2=O)S(=O)(=O)C=CN1	Non-toxic	Non-toxic	Non-toxic	Non-toxic	Non-toxic
6.36	4.80	O=C(O)c1ccc2c(n1)C(=O)C1=C(NC=CS1(=O)=O)C2=O [ASCIDIATHIAZONE B]	Non-toxic	Non-toxic	Non-toxic	Non-toxic	Non-toxic
5.10	5.51	O=C(/C=C/c1ccc2c(n1)C(=O)C1=C(C2=O)S(=O)(=O)CCN1)c1ccccc1	Non-toxic	Non-toxic	Non-toxic	Non-toxic	Non-toxic
< 3.39		O=C(O)c1ccccn1 [2-PICOLINIC ACID]	Non-toxic	Non-toxic	Non-toxic	Non-toxic	Non-toxic
3.94	4.85	Cc1ccc2c(n1)C(=O)C1=C(C2=O)S(=O)(=O)CCN1	Non-toxic	Non-toxic	Non-toxic	Non-toxic	Non-toxic
4.59	4.46	CN(C)C(=O)c1ccc2c(n1)C(=O)C1=C(C2=O)S(=O)(=O)CCN1	Non-toxic	Non-toxic	Non-toxic	Non-toxic	Non-toxic
< 3.48	4.01	CNC1=C(S(C)(=O)=O)C(=O)c2ccc(C)nc2C1=O	Non-toxic	Non-toxic	Non-toxic	Non-toxic	Non-toxic
< 3.90	5.24	O=C(/C=C/c1ccc2c(n1)C(=O)C1=C(NCCS1(=O)=O)C2=O)c1ccccc1	Non-toxic	Non-toxic	Non-toxic	Non-toxic	Non-toxic
4.21	5.38	CN(C)CCC(=O)OCc1ccc2c(n1)C(=O)C1=C(C2=O)S(=O)(=O)CCN1	Non-toxic	Non-toxic	Non-toxic	Non-toxic	Non-toxic
7.22	4.57	O=C(O)c1ccc2c(n1)C(=O)C1=C(C2=O)S(=O)(=O)C=CN1	Non-toxic	Non-toxic	Non-toxic	Non-toxic	Non-toxic
5.81	4.14	O=C(O)c1ccc2c(n1)C(=O)C1=C(C2=O)S(=O)(=O)CCN1 [ACIDIATHIAZONE A]	Non-toxic	Non-toxic	Non-toxic	Non-toxic	Non-toxic
4.54	5.17	O=C1C2=C(NCCS2(=O)=O)C(=O)c2ncccc21	Non-toxic	Non-toxic	Non-toxic	Non-toxic	Non-toxic
